Laboratory results published in PubChem BioAssay.
Inconclusive results are not listed. The source made the active and inactive calls.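 Rule for the calls, unless noted: active = viability at or below 27.92% in each of two runs, the all-compound median minus 4 SD; inconclusive = no clear call, values can overlap the other calls; inactive = the rest.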

Assays:
[1] = OD615 S. cerevisiae growth inhibition, permissive medium, pilot counter-assay, permissive growth control for S. cerevisiae lifespan shortening project (AID 705;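 active = growth inhibition above 25% in both replicates, a cutoff set 3 SD above the mean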); details: OD615, 24 h, at 10 µM, stronger effect = higher value
Summary of the method: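 Test system: Saccharomyces cerevisiae strain carrying genetically modified DeaD replicative-lifespan system; buffer or medium: SC raffinose/galactose permissive medium; dosing: one dose 10 µM, DMSO 0.25% final; times: 24 h exposure, 30 °C; measured by: OD at 615 nm; read-out basis: growth inhibition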

[2] = Restrictive medium S. cerevisiae growth inhibition, OD615, pilot screen of yeast lifespan reduction project, restrictive growth control (AID 706;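 active = growth inhibition above a set limit, 3 SD over mean compound inhibition, in both replicates, cut at about 43% in these data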;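 note: modified DeaD lifespan yeast strain shifted to restrictive glucose medium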); details: OD615, 48 h, at 10 µM, stronger effect = higher value
Summary of the method: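 material = engineered S. cerevisiae DeaD strain | buffer or medium = glucose-based CSMM-D restrictive medium | dosing = one concentration, 10 µM final, 0.25% DMSO | schedule = 4 h pre-growth plus 48 h compound exposure, 30 °C | detection = OD615 absorbance reading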

[3] = viability gain of MRP-1-high H69AR cells under doxorubicin, pilot screen, MRP-1 activator project, CellTiter-Glo, duplicate (AID 807;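 active = viability increase at or above a cutoff of the median across tested compounds plus 3 SD, cut at about 8.5% in these data, passing the limit was not always enough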;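 note: compound pretreatment 18-22 h then 72 h combined with doxorubicin; 0% = doxorubicin alone and 100% = vehicle without doxorubicin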); details: H69AR viability with doxorubicin, CellTiter-Glo luminescence; at 10 µM; stronger effect = higher value
[4] = growth suppression of PTEN-deleted HCT116, pilot screen, cell-based, HCT116 clonal line, CellTiter-Glo (AID 824); details: 60 h, at 10 µM, stronger effect = lower value;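 note: 0% = 20 µM Hyamine control and 100% = vehicle cell control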
[5] = inhibitors of the yeast RAM network, pilot screen, dse1pr::URA3 reporter, 5-FOA selection (AID 869;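 active = inhibition over a set limit, the all-compound mean plus 3 SD, in both replicate runs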;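 note: 0% = DMSO wells with no growth and 100% = 10 µM 1-NA-PP1 with full growth; RAM network block rescues cells from 5-FOA so hits raise OD615 growth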); details: S. cerevisiae dse1pr::URA3 5-FOA growth, OD615, 2 d; at 10 µM; stronger effect = higher value; strain carries analog-sensitive mutant Cbk1 kinase
[6] = RAM signaling pathway blockade in yeast – S. cerevisiae, Pdr1DBD-CYC8 efflux-inhibited sensitized strain, primary screen (AID 1298;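 active = RAM network inhibition above 8.4% in each of two replicates, 3 SD over the compound average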;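 note: 0% = DMSO untreated cells without growth and 100% = 10 µM 1-NA-PP1 full growth; higher means more yeast growth rescued from 5-FOA killing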); details: S. cerevisiae cbk1-as DSE1-URA3 strain, 5-FOA growth OD615, 2 d; at 50 µM; stronger effect = higher value

COc1ccc(C2=[N+]([O-])C(C)(C)N(O)C2(C)C)cc1
inactive: growth inhibition [1] -8.58% | growth inhibition [2] 12.9% | viability increase [3] -1.34% | viability [4] 100% | inhibition [5] 1.38% | RAM network inhibition [6] 0.67%

Cc1ccc(C(C)NC(=O)c2ccco2)cc1C (centres undefined)
inactive: growth inhibition [1] -7.97% | growth inhibition [2] -4.3% | viability increase [3] -3.06% | viability [4] 98.8% | inhibition [5] 0.75% | RAM network inhibition [6] -1.23%

COc1ccc(Oc2coc3c(CN(C)C)c(O)ccc3c2=O)cc1
inactive: growth inhibition [1] -5.32% | growth inhibition [2] -12.9% | viability increase [3] -7.46% | viability [4] 95.3% | inhibition [5] 0.075% | RAM network inhibition [6] -0.21%

O=C(NCc1ccco1)C1CCN(C(=O)Cc2ccccc2)CC1
inactive: growth inhibition [1] -8.46% | growth inhibition [2] 4.75% | viability increase [3] -3.71% | viability [4] 102% | inhibition [5] 1.32% | RAM network inhibition [6] 3.59%

CCOC(=O)N1CCN(C(=O)c2ccc(CN(c3ccc(C)c(C)c3)S(C)(=O)=O)cc2)CC1
inactive: growth inhibition [1] -11.1% | growth inhibition [2] -1.85% | viability increase [3] -2.96% | viability [4] 99.4% | inhibition [5] 0.115% | RAM network inhibition [6] 5.73%

Cc1ccc(OCC(O)CN2CCN(c3ccccc3)CC2)cc1 (centres undefined)
inactive: growth inhibition [1] -3.02% | growth inhibition [2] -2.13% | viability increase [3] -0.7% | viability [4] 99.9% | inhibition [5] 1.23% | RAM network inhibition [6] 7.87%

Cn1c(=O)oc2cc(S(=O)(=O)N3CCCC(C(=O)NCc4ccc5c(c4)OCO5)C3)ccc21 (centres undefined)
inactive: growth inhibition [1] -7.5% | growth inhibition [2] 6.97% | viability increase [3] -7.5% | viability [4] 36.4% | inhibition [5] 3.25% | RAM network inhibition [6] 8.39%

COC(=O)c1c(NC(=O)Cc2cccs2)sc(C)c1C
inactive: growth inhibition [1] 2.9% | growth inhibition [2] 6.72% | viability increase [3] -4.9% | viability [4] 87% | inhibition [5] 1.54% | RAM network inhibition [6] 9.13%

Cc1cc(NS(=O)(=O)c2ccccc2)cc(Cl)c1O
inactive: growth inhibition [1] -22.9% | growth inhibition [2] 2.72% | viability increase [3] -2.8% | viability [4] 86.2% | inhibition [5] 1.4% | RAM network inhibition [6] 2.58%

COc1cc(NS(=O)(=O)c2ccc(NC(=O)COc3ccc(C)cc3)cc2)nc(OC)n1
inactive: growth inhibition [1] -14.3% | growth inhibition [2] -7.79% | viability increase [3] -1.12% | viability [4] 102% | inhibition [5] 1.73% | RAM network inhibition [6] 3.5%

COC(=O)c1ccc2[nH]c(C)c(CN3CCCC3)c(=O)c2c1
inactive: growth inhibition [1] -4.34% | growth inhibition [2] 1.2% | viability increase [3] -2.3% | viability [4] 95.3% | inhibition [5] 0.415% | RAM network inhibition [6] 1.59%

CCOC(=O)c1cc2c(=O)n3ccccc3nc2n(CCOC)c1=NC(=O)c1ccncc1
inactive: growth inhibition [1] -1.34% | growth inhibition [2] -11.8% | viability increase [3] -5.7% | viability [4] 99.6% | inhibition [5] 0.96% | RAM network inhibition [6] 5.99%

Cc1ccc(S(=O)(=O)NC(=O)Nn2c(C)nnc2C)cc1
inactive: growth inhibition [1] -8.7% | growth inhibition [2] -6.25% | viability increase [3] -0.15% | viability [4] 102% | inhibition [5] 0.75% | RAM network inhibition [6] 4.31%

CCOC(=O)N1CCN(C(=O)c2oc3ccc(S(=O)(=O)N4CC(C)CC(C)C4)cc3c2C)CC1 (centres undefined)
inactive: growth inhibition [1] -2.93% | growth inhibition [2] 2.18% | viability increase [3] -6.37% | viability [4] 42.5% | inhibition [5] 1.43% | RAM network inhibition [6] 4.64%

NC(=O)CCn1nc(-c2ccccc2)c2ccccc2c1=O
inactive: growth inhibition [1] 6.63% | growth inhibition [2] 13.7% | viability increase [3] -2.48% | viability [4] 96.8% | inhibition [5] 0.31% | RAM network inhibition [6] 0%

CCC1CCCCN1C(=O)Cn1c(=O)oc2ccccc21 (centres undefined)
inactive: growth inhibition [1] -8.32% | growth inhibition [2] -4.71% | viability increase [3] -2.07% | viability [4] 101% | inhibition [5] 1.96% | RAM network inhibition [6] 4.3%

CCOC(=O)C1CCN(C(=O)c2cn(C)c(=O)c3cc(OC)c(OC)cc23)CC1
inactive: growth inhibition [1] -3.38% | growth inhibition [2] -10.2% | viability increase [3] -4.21% | viability [4] 98% | inhibition [5] 1% | RAM network inhibition [6] 3.95%

Cc1ccc(Cl)cc1N(CC(=O)N1CCCCCC1)S(C)(=O)=O
inactive: growth inhibition [1] -9.3% | growth inhibition [2] 10.7% | viability increase [3] -3.63% | viability [4] 93.4% | inhibition [5] 0.635% | RAM network inhibition [6] 1.37%

Cc1ccc(-c2nc(-c3ccccn3)no2)cc1
inactive: growth inhibition [1] 1.26% | growth inhibition [2] 10.2% | viability increase [3] -5.02% | inhibition [5] -0.485% | RAM network inhibition [6] 1.82%
active: viability [4] 24.4%

CCOC(=O)N1CCN(C(=O)CN(C2CCCCC2)S(=O)(=O)c2ccc(C)cc2)CC1
inactive: growth inhibition [1] -13.9% | growth inhibition [2] -3.6% | viability increase [3] -4.47% | viability [4] 97.3% | inhibition [5] 1.92% | RAM network inhibition [6] -1.07%

Cc1onc(-c2ccccc2Cl)c1C(=O)N1CCN(c2cccc(Cl)c2)CC1
inactive: growth inhibition [1] -18.9% | growth inhibition [2] -13.7% | viability increase [3] -6.53% | inhibition [5] 2.73% | RAM network inhibition [6] 10.4%
active: viability [4] 22%

CC(=O)N1CCN(S(=O)(=O)c2ccc(C)cc2)C1c1ccc(N(C)C)cc1 (centres undefined)
inactive: growth inhibition [1] 4.58% | growth inhibition [2] 1.53% | viability increase [3] -2.16% | viability [4] 97.1% | inhibition [5] 1.61% | RAM network inhibition [6] 4.14%

COc1ccccc1N1CCN(CC(O)COc2ccc3c(C)cc(=O)oc3c2)CC1 (centres undefined)
inactive: growth inhibition [1] -3.12% | growth inhibition [2] -9.43% | viability increase [3] -2.57% | viability [4] 92.3% | inhibition [5] 1.95% | RAM network inhibition [6] 2.88%

CCOC(=O)CNS(=O)(=O)CCN1C(=O)c2ccccc2C1=O
inactive: growth inhibition [1] -8.36% | growth inhibition [2] -4.12% | viability increase [3] 0.26% | viability [4] 94.3% | inhibition [5] 2.52% | RAM network inhibition [6] 0.77%

COc1cc2c(cc1NC(=O)c1ccco1)CCCC2
inactive: growth inhibition [1] 3.87% | growth inhibition [2] -4.68% | viability increase [3] -6.9% | viability [4] 81.1% | inhibition [5] 2.06% | RAM network inhibition [6] 2.56%

COc1ccc(OC)c(N(CC(=O)Nc2ccc3c(c2)OCO3)S(=O)(=O)c2ccccc2)c1
inactive: growth inhibition [1] -11.4% | growth inhibition [2] -2.2% | viability increase [3] -2.35% | viability [4] 67.9% | inhibition [5] 3.23% | RAM network inhibition [6] 9.99%

CC(c1ccccc1F)n1cc(C(=O)NCCc2ccco2)nn1 (centres undefined)
inactive: growth inhibition [1] -12.9% | growth inhibition [2] -9.79% | viability increase [3] -4.02% | viability [4] 76.3% | inhibition [5] 0.72% | RAM network inhibition [6] 0.46%

CCOc1ccc(S(=O)(=O)N(C)c2ccc(OCC(=O)Nc3ccc4[nH]c(=O)[nH]c4c3)cc2)cc1
inactive: growth inhibition [1] -7.61% | growth inhibition [2] -11.1% | viability increase [3] -4.94% | viability [4] 94.1% | inhibition [5] 0.8% | RAM network inhibition [6] 7.12%

CCN1CCN(c2cc(C)c3cc(NC(=O)c4ccc5c(c4)OCO5)ccc3n2)CC1
inactive: growth inhibition [1] -12.3% | growth inhibition [2] -7.6% | viability increase [3] -8.06% | viability [4] 47.2% | inhibition [5] -0.365% | RAM network inhibition [6] 3.21%

COc1ccc(CNC(=O)CSc2nnnn2-c2ccc(O)cc2)cc1
inactive: growth inhibition [1] -0.35% | growth inhibition [2] -9.08% | viability increase [3] -4.35% | viability [4] 98.6% | inhibition [5] 2.5% | RAM network inhibition [6] 3.74%

c1coc(CNc2c3c(nc4ncnn24)CCCC3)c1
inactive: growth inhibition [1] 0.96% | growth inhibition [2] 6.76% | viability increase [3] -1.88% | viability [4] 93.1% | inhibition [5] -0.155% | RAM network inhibition [6] 1.39%

CCNc1nc2c(c(=O)n(C)c(=O)n2C)n1Cc1ccc(Cl)cc1
inactive: growth inhibition [1] -6.92% | growth inhibition [2] -2.02% | viability increase [3] -2.02% | viability [4] 58.3% | inhibition [5] -0.48% | RAM network inhibition [6] 1.98%

Cc1ccc(NC(=O)CC2SC3=NCCN3C2=O)cc1 (centres undefined)
inactive: growth inhibition [1] 3.71% | growth inhibition [2] 10.6% | viability increase [3] 3.08% | viability [4] 96.1% | inhibition [5] 1.66% | RAM network inhibition [6] 1.49%

CCN(CC)S(=O)(=O)c1ccc2oc(C(=O)NCc3ccc(F)cc3)c(C)c2c1
inactive: growth inhibition [1] -10.9% | growth inhibition [2] 12.4% | viability increase [3] -6.59% | viability [4] 60.6% | inhibition [5] 1.37% | RAM network inhibition [6] 7.7%

O=C(Oc1c(Cl)cc(Cl)c2cccnc12)N1CCCCC1
inactive: growth inhibition [1] -11.5% | growth inhibition [2] -7.42% | viability increase [3] -3.65% | viability [4] 77.5% | inhibition [5] 0.535% | RAM network inhibition [6] -1.03%

O=C(Nc1ccc(S(=O)(=O)N2CCOCC2)cc1)C1COc2ccccc2O1 (centres undefined)
inactive: growth inhibition [1] -6.88% | growth inhibition [2] -3.29% | viability increase [3] -1.63% | viability [4] 104% | inhibition [5] 0.055% | RAM network inhibition [6] 1.34%

CCN(CC)c1ccc(CNC23CN4CN(CN(C4)C2)C3)cc1
inactive: growth inhibition [1] -8.69% | growth inhibition [2] 2.79% | viability increase [3] -2.2% | viability [4] 94.1% | inhibition [5] 1.72% | RAM network inhibition [6] 2.4%

O=C1c2ccccc2N2C(=O)c3ccccc3C2N1Cc1ccco1 (centres undefined)
inactive: growth inhibition [1] -9.32% | growth inhibition [2] -5.68% | viability increase [3] -4.74% | viability [4] 85.1% | inhibition [5] 3.68% | RAM network inhibition [6] 3.03%

Cc1ccc(S(=O)(=O)N2CCN(C(=O)CCC(=O)N3CCc4ccccc43)CC2)cc1
inactive: growth inhibition [1] -2.18% | growth inhibition [2] -5.78% | viability increase [3] -1.16% | viability [4] 99.4% | inhibition [5] -0.03% | RAM network inhibition [6] 2.05%
